Results as given in ChEMBL document CHEMBL1142980, “Quinols as novel therapeutic agents. 7.1 Synthesis of antitumor 4-[1-(arylsulfonyl-1H-indol-2-yl)]-4-hydroxycyclohexa-2,5-dien-1-ones by Sonogashira reactions” (J Med Chem, 2007).

How the values were obtained:
[1] = Growth inhibition of NCI60 cells; assay type: functional; conditions: Homo sapiens; for CC50: read-out: LC50 (the source's name)
Method in brief: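 Run in the NCI in vitro 60 human cancer cell line panel. Potency is given as mean GI50 and mean LC50 (µM) across the panel. Individual lines with LC50 below 1 µM are reported separately.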

[2] = test system: CAKI-1; assay: Growth inhibition of human CAKI1 cells after 72 hrs by MTT assay; assay type: functional; conditions: CAKI-1, 72 h, read-out: LC50 (the source's name)
[3] = test system: HCT-116; assay: Growth inhibition of human HCT116 cells after 72 hrs by MTT assay; assay type: functional, cell-based; conditions: HCT-116, 72 h, read-out: LC50 (the source's name)
Method in brief: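 Human cancer cells given 72 h continuous drug exposure, growth measured by MTT assay; part of a preliminary five-line screen (colon HCT-116, HT29; breast MCF-7, MDA 468; non-small cell lung A549).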

[4] = Growth inhibition of human LOXIMV1 cells after 72 hrs by MTT assay; assay type: functional; conditions: LOX IMV1, 72 h, read-out: LC50 (the source's name)
[5] = test system: ACHN; assay: Growth inhibition of human ACHN cells after 72 hrs by MTT assay; assay type: functional; conditions: read-out: LC50 (the source's name)
[6] = test system: SK-MEL-5; assay: Growth inhibition of human SKMEL5 cells after 72 hrs by MTT assay; assay type: functional; conditions: SK-MEL-5, 72 h, read-out: LC50 (the source's name)
[7] = test system: BT-549; assay: Growth inhibition of human BT549 cells after 72 hrs by MTT assay; assay type: functional; conditions: BT-549, 72 h, read-out: LC50 (the source's name)
[8] = test system: A498; assay: Growth inhibition of human A498 cells after 72 hrs by MTT assay; assay type: functional; conditions: A498, 72 h, read-out: LC50 (the source's name)

SMILES | GI50 [1] | CC50 [1] | CC50 [2] | CC50 [3] | CC50 [4] | CC50 [5] | CC50 [6] | CC50 [7] | CC50 [8]
O=C1C=CC(O)(c2nc3ccccc3s2)C=C1 | 0.23 µM | 3.39 µM | – | – | – | – | – | – | –
O=C1C=CC(O)(c2cc3ccccc3n2S(=O)(=O)c2ccccc2)C=C1 | 0.039 µM | 2.95 µM | 0.05 µM | 0.03 µM | – | – | – | – | –
Cc1ccc(S(=O)(=O)n2c(C3(O)C=CC(=O)C=C3)cc3ccccc32)cc1 | 0.11 µM | 7.24 µM | – | < 0.01 µM | < 0.01 µM | 0.04 µM | – | – | –
O=C1C=CC(O)(c2cc3ccccc3n2S(=O)(=O)c2cccnc2)C=C1 | 0.41 µM | 14.1 µM | – | 0.29 µM | – | – | – | – | –
COC(=O)CCc1ccc(S(=O)(=O)n2c(C3(O)C=CC(=O)C=C3)cc3ccccc32)cc1 | 0.68 µM | 22.9 µM | – | 0.02 µM | – | – | 0.6 µM | – | –
COC(=O)CCc1ccc(S(=O)(=O)n2c(C3(O)C=CC(=O)C=C3)cc3ccc(F)cc32)cc1 | 0.5 µM | 10.5 µM | – | 0.72 µM | 0.81 µM | – | – | 0.74 µM | –
O=C1C=CC(O)(c2cc3ccc(F)cc3n2S(=O)(=O)c2ccc(CCC(=O)O)cc2)C=C1 | 2.5 µM | 29.5 µM | – | – | – | – | – | – | –
CN(C)c1cccc2c(S(=O)(=O)n3c(C4(O)C=CC(=O)C=C4)cc4ccccc43)cccc12 | 0.19 µM | 13.2 µM | – | – | – | 0.41 µM | – | – | 0.06 µM
O=C1C=CC(O)(c2cc3ccccc3n2S(=O)(=O)c2ccc(CCC(=O)O)cc2)C=C1 | 2.34 µM | 23.4 µM | – | – | – | – | – | – | –
CCOC(=O)Nc1ccc(S(=O)(=O)n2c(C3(O)C=CC(=O)C=C3)cc3ccccc32)cc1 | 0.19 µM | 7.58 µM | – | 0.295 µM | – | 0.6 µM | – | – | –
O=C1C=CC(O)(c2cc3cnccc3n2S(=O)(=O)c2ccccc2)C=C1 | 0.34 µM | 13.8 µM | 0.47 µM | 0.93 µM | – | – | – | – | –
Cc1ccc(S(=O)(=O)n2c(C3(O)C=CC(=O)C=C3)cc3ccncc32)cc1 | 0.17 µM | 5.75 µM | – | < 0.01 µM | 0.06 µM | 0.05 µM | – | – | –
O=C1C=CC(O)(c2cc3ccc(F)cc3n2S(=O)(=O)c2ccccc2)C=C1 | 0.016 µM | 2.24 µM | – | – | – | – | – | – | –
